Measurements: paper PMC3064798 (Nucleic Acids Research, 2011)
Where “and” joins values, the source holds several entries; their conditions need not be identical. Equal values may be shown once.

What was measured:
Therminator polymerase [1] = molecular target: T1, Therminator polymerase (Thermococcus sp., UniProt Q56366, A485L/D141A/E143A); experiment: Nucleotide selectivity; format: biochemical
T1 sequence (Q56366 1-775 D141A/E143A/A485L): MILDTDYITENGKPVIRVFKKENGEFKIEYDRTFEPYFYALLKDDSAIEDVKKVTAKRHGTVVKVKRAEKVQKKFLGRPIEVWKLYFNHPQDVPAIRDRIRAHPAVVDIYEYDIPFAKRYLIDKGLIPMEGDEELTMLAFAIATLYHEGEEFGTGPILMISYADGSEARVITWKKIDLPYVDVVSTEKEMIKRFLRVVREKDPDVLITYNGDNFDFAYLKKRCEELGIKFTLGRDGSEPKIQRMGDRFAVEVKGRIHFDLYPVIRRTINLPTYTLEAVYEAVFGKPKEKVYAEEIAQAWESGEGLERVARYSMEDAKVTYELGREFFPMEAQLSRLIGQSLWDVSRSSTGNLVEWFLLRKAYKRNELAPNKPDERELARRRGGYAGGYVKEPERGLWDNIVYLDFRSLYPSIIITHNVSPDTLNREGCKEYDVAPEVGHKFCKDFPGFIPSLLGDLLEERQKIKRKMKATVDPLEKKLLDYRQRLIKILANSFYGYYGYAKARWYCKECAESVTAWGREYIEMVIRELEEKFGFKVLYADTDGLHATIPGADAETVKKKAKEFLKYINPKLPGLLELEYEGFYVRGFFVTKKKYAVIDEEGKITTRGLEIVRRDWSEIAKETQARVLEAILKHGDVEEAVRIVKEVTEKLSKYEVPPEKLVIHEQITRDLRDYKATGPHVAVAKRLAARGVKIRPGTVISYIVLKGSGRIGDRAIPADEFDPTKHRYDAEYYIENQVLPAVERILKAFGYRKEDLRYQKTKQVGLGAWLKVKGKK
Outline: (§1)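 Base discrimination was measured by PEP assay. OligoTemplate-4 was replaced with 40 nM oligoTemplate-2 or oligoTemplate-5 to give mismatched template bases. For the T—G mismatch, 5 nM BODIPY-FL primer-3 was hybridised to 40 nM oligoTemplate-8. The selectivity ratio is the mismatched IC50 divided by the matched IC50.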

Vent(exo^−) polymerase [2] = molecular target: T2, Vent(exo^−) polymerase (Thermococcus litoralis, UniProt P30317, D141A/DEL1082-1471/DEL495-1032/E143A); experiment: Weighted-sum assay for termination; format: biochemical; conditions: nucleotide at 3 μM (∼1000× IC50), oligoTemplate-7
T2 sequence (P30317 with tags, fused parts or gaps D141A/E143A/DEL495-1032/DEL1082-1471): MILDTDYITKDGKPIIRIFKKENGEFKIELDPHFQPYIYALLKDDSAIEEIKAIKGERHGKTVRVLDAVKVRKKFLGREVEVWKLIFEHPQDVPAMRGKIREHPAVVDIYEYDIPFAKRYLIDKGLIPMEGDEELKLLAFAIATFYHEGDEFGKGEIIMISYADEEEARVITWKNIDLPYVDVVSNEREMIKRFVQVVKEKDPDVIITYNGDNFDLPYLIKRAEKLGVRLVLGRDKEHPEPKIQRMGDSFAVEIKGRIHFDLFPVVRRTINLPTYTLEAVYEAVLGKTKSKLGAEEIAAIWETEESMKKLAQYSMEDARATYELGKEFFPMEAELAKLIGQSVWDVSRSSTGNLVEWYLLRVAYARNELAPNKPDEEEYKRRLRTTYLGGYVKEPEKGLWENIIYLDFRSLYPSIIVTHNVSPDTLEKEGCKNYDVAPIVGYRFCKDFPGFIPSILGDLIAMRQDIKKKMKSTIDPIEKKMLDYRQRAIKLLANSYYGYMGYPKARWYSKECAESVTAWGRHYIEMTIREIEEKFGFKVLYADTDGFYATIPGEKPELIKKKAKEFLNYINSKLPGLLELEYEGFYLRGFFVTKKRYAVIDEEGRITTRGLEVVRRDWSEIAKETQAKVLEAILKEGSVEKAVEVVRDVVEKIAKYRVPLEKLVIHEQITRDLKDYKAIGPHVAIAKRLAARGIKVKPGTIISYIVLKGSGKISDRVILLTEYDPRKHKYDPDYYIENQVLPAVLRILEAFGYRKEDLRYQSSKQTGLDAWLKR

Therminator polymerase [3] = molecular target: T1, Therminator polymerase; experiment: Ten cycle CRT sequencing; format: biochemical; conditions: 3 μM; UV cleavage in 50 mM sodium azide
Outline: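 Biotinylated oligoTemplate-7 was bound to streptavidin M-270 beads with BODIPY-FL primer-2S, then preloaded with 0.5 U Therminator in 1× ThermoPol on ice for 5 min. Each cycle: incorporation at 65°C for 5 min, W10 washes, then 365 nm UV (~0.7 W/cm2, 4× 1 min) in 50 mM azide and ThermoPol washes. After ten cycles, products were run on a 10% polyacrylamide gel (377). Band quantification gave cycle efficiency (incorporation × cleavage) and dephasing (%n–2, %n–1, %n+1).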

TaqFS polymerase = TaqFS polymerase (Thermus aquaticus, UniProt P19821, F667Y/G46D); experiment: PEP; format: biochemical; conditions: TaqFS; Not Active = no visible +1 band in 377 gel image at 100 μM
Chain of TaqFS polymerase (P19821 whole entry G46D/F667Y): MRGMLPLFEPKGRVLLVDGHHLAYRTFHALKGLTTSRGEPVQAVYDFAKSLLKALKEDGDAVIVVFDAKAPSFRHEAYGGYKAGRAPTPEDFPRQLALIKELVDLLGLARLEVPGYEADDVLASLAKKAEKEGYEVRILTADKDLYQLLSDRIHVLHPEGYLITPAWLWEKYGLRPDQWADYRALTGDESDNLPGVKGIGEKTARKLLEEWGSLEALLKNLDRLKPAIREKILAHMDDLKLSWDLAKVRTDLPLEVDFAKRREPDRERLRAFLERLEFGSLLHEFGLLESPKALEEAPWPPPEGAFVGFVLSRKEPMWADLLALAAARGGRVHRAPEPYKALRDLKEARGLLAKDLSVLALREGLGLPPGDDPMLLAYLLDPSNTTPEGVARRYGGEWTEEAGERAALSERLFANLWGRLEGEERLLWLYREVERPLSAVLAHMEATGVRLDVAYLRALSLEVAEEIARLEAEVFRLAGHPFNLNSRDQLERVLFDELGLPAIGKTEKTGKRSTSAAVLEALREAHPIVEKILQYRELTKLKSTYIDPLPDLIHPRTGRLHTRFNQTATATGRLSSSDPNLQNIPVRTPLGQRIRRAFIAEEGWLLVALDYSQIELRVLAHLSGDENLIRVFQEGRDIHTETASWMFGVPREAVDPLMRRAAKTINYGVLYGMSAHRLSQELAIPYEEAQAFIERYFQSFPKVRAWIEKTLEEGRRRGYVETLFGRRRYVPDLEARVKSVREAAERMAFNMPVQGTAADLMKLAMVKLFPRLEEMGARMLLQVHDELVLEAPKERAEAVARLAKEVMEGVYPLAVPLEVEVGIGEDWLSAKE
Outline: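 Polymerase end-point assay for single-base incorporation. 5 nM BODIPY-FL-labelled primer-1 was hybridised to 40 nM oligoTemplate-4, with the interrogation base complementary to dU. Absence of a +1 band on the 377 gel image at 100 μM counts as not active. IC50 was averaged from triplicates ± 1 SD. Incorporation bias is the analog IC50 divided by the natural-nucleotide (HOMedUTP) IC50.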

[4] = Photochemical cleavage studies; format: physicochemical; conditions: 50 mM NaN3; 365 nm UV; incorporated in primer-1/oligoTemplate-4
Outline: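 Analogs (100 nM final) were incorporated as in PEP on BODIPY-FL primer-1/oligoTemplate-4 (10 nM/80 nM). Reactions were quenched in FBD solution (20% formamide, 10 mM Na2EDTA pH 8.0, Blue Dextran) or 50 mM sodium azide. Samples were irradiated at 365 nm for various times, then iced, mixed with formamide stop solution and run on an AB 377 sequencer. DT50 is the time for 50% cleavage, from triplicates ± 1 SD.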

Therminator polymerase [5] = molecular target: T1, Therminator polymerase; experiment: Weighted-sum assay for termination; format: biochemical; conditions: nucleotide at 3 μM (∼1000× IC50), oligoTemplate-7
Vent(exo^−) polymerase [6] = molecular target: T2, Vent(exo^−) polymerase; conditions: cited from earlier work
Vent(exo^−) polymerase [7] = molecular target: T2, Vent(exo^−) polymerase; experiment: PCR of TCF1 exons 2 and 10 with TTP or HOMedUTP; format: biochemical; conditions: 200 μM each dNTP
Outline: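 Human genomic DNA (~50 ng) was amplified with 0.4 µM primer pairs and one unit of Vent(exo−). Buffer was 1× ThermoPol (20 mM Tris–HCl pH 8.8, 2 mM MgSO4, etc.) with 1 M betaine. dATP, dCTP and dGTP were at 200 μM each, with TTP or HOMedUTP. Cycling: 95°C 4 min; 35× (95°C 30 s, 59°C 30 s, 72°C 90 s); 72°C 7 min. Expected products: 602 bp (exon 2) and 670 bp (exon 10).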

Vent(exo^−) polymerase [8] = molecular target: T2, Vent(exo^−) polymerase; experiment: Nucleotide selectivity; format: biochemical; conditions: each mismatch combination
Outline: as §1

Cc1cn([C@H]2C[C@H](O)[C@@H](COP(=O)(O)OP(=O)(O)OP(=O)(O)O)O2)c(=O)n(Cc2ccccc2[N+](=O)[O-])c1=O [T.I, N^3-(2-Nitrobenzyl)-thymidine-5’-triphosphate]
Selectivity ratios / mismatch discrimination (in words) (Therminator polymerase [1]): indiscriminately against all mismatched template bases

CC(C)(C)[C@H](OCc1cn([C@H]2C[C@H](O)[C@@H](COP(=O)(O)OP(=O)(O)OP(=O)(O)O)O2)c(=O)[nH]c1=O)c1ccccc1[N+](=O)[O-] [dU.V, 5-[(S)-1-(2-nitrophenyl)-2,2-dimethyl-propyloxy]methyl-2'-deoxyuridine-5’-triphosphate]
Weighted-sum value (Vent(exo^−) polymerase [2]): 1.0 and 1.0 ± 0.0
Overall signal of reaction products over the 10 CRT cycles (Therminator polymerase [3]): remained relatively constant
IC50 values (activity in words) (TaqFS polymerase): not incorporated
Selectivity ratios / mismatch discrimination (in words) (Therminator polymerase [1]): almost three orders of magnitude
DT50 values (time at which 50% of 2-nitrobenzyl groups were photochemically cleaved) [4]: 1.3 s and 1.3 ± 0.1 s
Weighted-sum value (Therminator polymerase [5]): 1.0 and 1.0 ± 0.0

C=CCO[C@H]1C[C@H](n2cnc3c(N)ncnc32)O[C@@H]1COP(=O)(O)OP(=O)(O)OP(=O)(O)O [3′-O-allyl-dATP]
Incorporation by polymerase (in words) (Vent(exo^−) polymerase [6]): not efficiently incorporated

CC(C)[C@H](OCc1cn([C@H]2C[C@H](O)[C@@H](COP(=O)(O)OP(=O)(O)OP(=O)(O)O)O2)c(=O)[nH]c1=O)c1ccccc1[N+](=O)[O-] [dU.IV, 5-[(S)-1-(2-Nitrophenyl)-2-methyl-propyloxy]methyl-2'-deoxyuridine-5’-triphosphate]
Weighted-sum value (Vent(exo^−) polymerase [2]): 1.7 and 1.7 ± 0.1
Selectivity ratios / mismatch discrimination (in words) (Therminator polymerase [1]): almost three orders of magnitude
DT50 values (time at which 50% of 2-nitrobenzyl groups were photochemically cleaved) [4]: 1.8 s and 1.8 ± 0.1 s
Weighted-sum value (Therminator polymerase [5]): 1.9 and 1.9 ± 0.2

O=c1[nH]c(=O)n([C@H]2C[C@H](O)[C@@H](COP(=O)(O)OP(=O)(O)OP(=O)(O)O)O2)cc1CO [HOMedUTP, 5-hydroxymethyl-2′-deoxyuridine triphosphate]
PCR product yield and size, HOMedUTP in place of TTP (Vent(exo^−) polymerase [7]): Comparable yields and product size
Selectivity ratio (mismatched IC50/matched IC50) (Vent(exo^−) polymerase [8]): greater than three orders of magnitude
